The sample as a whole holds a higher share of hits than the screen did.
Insulin prom act: TRM-6 insulin promoter activation; TRM-6 cells, insulin promoter eGFP reporter, imaging; plate-scaled: unstimulated 0, stimulated control 100; activation, % at 2 µM; 130,000 tested, 0.81% active; AID 1296;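 active = activation at 2 µM above a set limit, confirmed on inspection of the cell images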;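 note: share of cells whose green reporter signal exceeds an intensity cutoff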
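material = TRM-6 human fetal islet cells, insulin promoter–eGFP reporter | input = 1,000 TRM-6 cells seeded per well | benchmarks = stimulated versus unstimulated wells as plate controls | measured by = automated fluorescence imaging of paraformaldehyde-fixed, Hoechst-counterstained cells, green channel | schedule = compound exposure 48 h, 37 °C | reagent = tamoxifen at 0.75 µM added at seeding for reporter induction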
A number is an active result; i = inactive; + = active, no number.

SMILES | Insulin prom act
COc1ccc(/C=C2\SC(=O)NC2=S)cc1OC | i
CCN(CC)c1ccc(/C=N/NC(=O)c2ccco2)cc1 | i
O=C(c1ccc(S(=O)(=O)c2ccccc2)cc1)N1CCc2ccccc2C1 | i
COC(=O)c1c(O)cc(C(C)(C)C)n(-c2ccccc2)c1=O | i
CSc1ccc(/C=N/NC(=O)CNc2ccc3ccccc3c2)cc1 | 369
Cc1ccc(CN2CCNC2=O)cc1 | i
Cc1ccc(SC(C)C(=O)Nc2ncn[nH]2)cc1 (stereo not drawn) | i
CC(C)(C)c1csc(NC(=O)Cn2c(=O)oc3ccccc32)n1 | 429
CC(C)(C)N(C(=O)Cn1nnc(-c2ccc(F)cc2)n1)C(C(=O)NC1CCCC1)c1ccncc1 (stereo not drawn) | i
CCOC(=O)C1=C(C)NC(=O)NC1/C=C/c1ccccc1OC (stereo not drawn) | i
Cc1ccc(C(=O)N/N=C/c2ccc([N+](=O)[O-])s2)cc1 | i
CC1(C)CC(=O)CC(=Nc2ccc(C(=O)O)cc2)C1 | i
CCOc1ccccc1C(=O)N1c2ccccc2Sc2ccccc21 | 100
O=C(CCn1cccc1)Nc1cc(F)ccc1F | i
CCn1c(COc2ccc(=O)n(-c3ccccc3)n2)nnc1SC | i
CO/N=C\C(=N\Nc1ccc(OC)cc1)C(=O)c1ccccc1 | i
N/C(=N\OC(=O)Oc1ccccc1)c1ccc(Br)cc1 | 493
CN(Cc1ccccc1)S(=O)(=O)c1ccc(Cl)c(C(=O)NCCc2ccccn2)c1 | i
CS(=O)(=O)N(CC(=O)O)c1cc(Cl)cc(Cl)c1 | i
O=C(CNC(=O)c1ccccc1)OCc1ccc([N+](=O)[O-])cc1 | i
CCOC(=O)NC(=S)Nc1c(C)n(C)n(-c2ccccc2)c1=O | i
CN(C)Cc1ccccc1Sc1ccc(Br)cc1 | i
Cc1ccccc1/C=N/N1CCN(c2ccccc2)CC1 | i
CCCCN1C(=O)C(O)(CC(=O)c2c(C)coc2C)c2ccccc21 (stereo not drawn) | i
c1ccc(-c2nc3nc4ccccc4nc3n2Cc2ccco2)cc1 | 200.0
SMILES | Insulin prom act
COC(=O)Cn1c(=O)c(=O)n(CC(=O)OC)c2ccccc21 | i
Cc1ccc(C2CC(=O)c3cnn(-c4nc(C)cc(C)n4)c3C2)cc1 (stereo not drawn) | i
CC(C)CNC(=O)CC(=O)NN=C1CCCC1 | i
Cc1ccsc1/C=N/N1CCN(C2c3ccccc3-c3ccccc32)CC1 | i
Cc1c(NC(=O)c2ccccc2)c(=O)n(-c2ccccc2)n1C | i
Cc1ccccc1S(=O)(=O)Cc1ccc(C(=O)NCc2cccs2)o1 | i
O=[N+]([O-])c1ccc(-c2ccc(/C=N/Nc3nc(N4CCCCC4)nc(N4CCCCC4)n3)o2)cc1 | 614
Cc1ccc(C(=O)N(C)c2nnc(-c3ccncc3)s2)cc1 | i
C=CCC(Nc1ccco1)c1ccccc1 (stereo not drawn) | i
O=C(c1ccncc1)N1CCN(C(=O)c2cccs2)CC1 | i
CC(C)c1ccc(-c2c(C#N)c(N)nc3c2CCCCC3)cc1 | i
COc1cc2c(cc1NC(=O)c1cncc(Br)c1)oc1ccccc12 | 443.8
COc1cc(C(C)=O)ccc1COc1ccc(C(=O)OC(C)C(=O)NC(N)=O)cc1OC (stereo not drawn) | i
COc1ccc(C(NC(=O)C(C)(C)C)NC(=O)C(C)(C)C)cc1 | 95
Cc1ccc(NC(=O)C(Cc2ccccc2)N2C(=O)C3C4CCC(C4)C3C2=O)cc1Cl (stereo not drawn) | i
CCC(O)C1CCN(C(=O)c2cc(COc3ccc4ncccc4c3)on2)CC1 (stereo not drawn) | i
CSc1nncc(=O)[nH]1 | i
CC(=O)c1c(N2CCN(C)CC2)[nH]c(-c2ccccc2)nc1=S | i
COc1ccccc1NC(=O)c1ccccc1-c1nc(-c2ccccc2OC)no1 | 400
CC(C)Cn1c(N)c(C(=O)CSc2nnnn2C)c(=O)n(C)c1=O | i
CCCCCCC(=O)N/N=C(\C)Cc1ccccc1 | i
Cc1ccc(C2(C)NC(=O)N(CC(=O)c3ccc(Cl)s3)C2=O)cc1 (stereo not drawn) | i
Cc1c(C)c(C)c(S(=O)(=O)N2CCNCC2)c(C)c1C | i
Cc1ccc(NC(=O)C2CCCN(C(=O)c3ccc(Cl)cc3)C2)c(C)c1 (stereo not drawn) | i
COc1ccccc1NC(=O)CCc1nc(-c2cccs2)no1 | 82.8
SMILES | Insulin prom act
N#Cc1c2c(nc(N)c1-c1ccccc1)CCCCC2 | i
CC(=O)N1N=C(c2ccncc2)OC12CCCC2 | 543
COc1cc(OC)cc(C(=O)NCCNC(=O)c2ccco2)c1 | i
O=C(c1cc2nc(-c3ccccc3)cc(-c3ccccc3)n2n1)N1CCN(C(=O)c2ccco2)CC1 | i
Nc1ccc(N(c2ccccc2)c2ccc(N)cc2)cc1 | i
Cc1ccc(-c2nnc3c(C(F)(F)F)nc4ccccc4n23)cc1 | i
COC(=O)CSc1nnc(-c2ccccc2OC)n1-c1ccc(C)cc1 | i
CCOC(=O)C1CCCN(S(=O)(=O)c2cccs2)C1 (stereo not drawn) | 462
Cc1ccc(NC(=O)c2ccc(-n3cccn3)c([N+](=O)[O-])c2)cc1C | 218.2
O=C(Cn1c(=O)sc2ccccc21)Nc1ccc(O)cc1 | i
COn1c(=O)c(-c2cccs2)[n+]([O-])c2ccccc21 | 87.2
CN(C)/C=C(/C#N)C(=O)c1cccc(Oc2ccc(C(C)(C)C)cc2)c1 | i
O=C(CSc1nnnn1C1CCCCC1)NCc1cccc(C(=O)O)c1 | i
CCCN(CCC)C(=O)c1cc(-c2ccc3c(c2)OCO3)nc2ccccc12 | i
Cc1ccc(NC(=O)c2ccc(C(C)(C)C)cc2)cc1-n1cnnn1 | i
CSc1nc2c(c(-c3ccccc3)c1C#N)CCC2 | 411
COC(=O)CCN(C(=O)c1ccc(C)c([N+](=O)[O-])c1)c1ccccn1 | +
O=[N+]([O-])c1cccc(-c2nc(NCc3ccccc3)c3ccccc3n2)c1 | 322
Cc1cc(C)n(-c2cc(N3CCN(S(=O)(=O)c4ccc(Cl)cc4)CC3)ccc2[N+](=O)[O-])n1 | i
CC[n+]1c(/C=C/N(C)c2ccccc2)oc2ccc(F)cc21 | i
COc1ccc(S(=O)(=O)N2CCc3ccccc32)cc1C(=O)OCc1nnc(-c2ccccc2)o1 | i
Cc1cc(=O)[nH]c(N/N=C/C2=C(N3CCOCC3)C(=C\c3ccc(Cl)cc3)/CC2)n1 | i
COc1ccccc1NC(=O)c1cc(Cl)ccc1NC(=O)c1ccco1 | i
CC(C)(C)n1nnnc1CN1CCN(C(c2ccccc2)c2ccccc2)CC1 | i
Cc1cc(=O)oc2cc(OCC(=O)c3ccc4c(c3)NC(=O)CO4)ccc12 | i
SMILES | Insulin prom act
CCOc1ccc(C(=O)NCC(=O)OCc2c(F)cccc2Cl)cc1 | i
O=C1C2=C(CCCC2)C(=O)N1c1cccc(OCCBr)c1 | i
COC(=O)c1ccc(-n2nnnc2SC)cc1 | i
Cn1cnc2cc(NS(=O)(=O)c3ccc(Br)cc3)ccc21 | i
COc1ccc(-c2nnc(SCCC(=O)O)n2-c2ccccc2)cc1 | 485.7
COc1cc2c(cc1NC(=O)CSCC(=O)O)oc1ccccc12 | i
COc1cccc(N2CCN(C3CC(=O)N(c4ccc(F)c(Cl)c4)C3=O)CC2)c1 (stereo not drawn) | i
CN(C)C(=O)NC(Nc1ccc(Cl)cc1Cl)C(Cl)(Cl)Cl (stereo not drawn) | i
CCOc1ccccc1-n1c(=O)c2ccccc2c2ccccc2c1=O | i

Source: PubChem (Columbia University Molecular Screening Center)
